Results published in ChEMBL document CHEMBL1137478, “Optimization of triarylimidazoles for Tie2: influence of conformation on potency” (Bioorg Med Chem Lett, 2007).

Experiments:
Mus musculus [1] = assay: Inhibition of bFGF-stimulated angiogenesis in Matrigel mouse model at 25 mg/kg, po after 6 days; format: functional; conditions: 144 h
In short: (§1)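 Mice bear Matrigel plugs in which angiogenesis is driven by bFGF; compound given as two doses. Control groups are untreated bFGF mice and mice without bFGF. Animals are killed after 6 days, and the heme content of the Matrigel plug is measured as the angiogenesis read-out.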

Mus musculus [2] = assay: Inhibition of bFGF-stimulated angiogenesis in Matrigel mouse model at 50 mg/kg, po after 6 days; format: functional; conditions: 144 h; in short: as §1
[3] = Inhibition of GSK3; set-up: species or system Homo sapiens
[4] = biological target: RAC-alpha serine/threonine-protein kinase (Homo sapiens, UniProt P31749); assay: Inhibition of AKT1
Angiopoietin-1 receptor [5] = biological target: T1, Angiopoietin-1 receptor (Homo sapiens, UniProt Q02763); assay: Inhibition of Tie2
T1 sequence (Q02763 whole entry): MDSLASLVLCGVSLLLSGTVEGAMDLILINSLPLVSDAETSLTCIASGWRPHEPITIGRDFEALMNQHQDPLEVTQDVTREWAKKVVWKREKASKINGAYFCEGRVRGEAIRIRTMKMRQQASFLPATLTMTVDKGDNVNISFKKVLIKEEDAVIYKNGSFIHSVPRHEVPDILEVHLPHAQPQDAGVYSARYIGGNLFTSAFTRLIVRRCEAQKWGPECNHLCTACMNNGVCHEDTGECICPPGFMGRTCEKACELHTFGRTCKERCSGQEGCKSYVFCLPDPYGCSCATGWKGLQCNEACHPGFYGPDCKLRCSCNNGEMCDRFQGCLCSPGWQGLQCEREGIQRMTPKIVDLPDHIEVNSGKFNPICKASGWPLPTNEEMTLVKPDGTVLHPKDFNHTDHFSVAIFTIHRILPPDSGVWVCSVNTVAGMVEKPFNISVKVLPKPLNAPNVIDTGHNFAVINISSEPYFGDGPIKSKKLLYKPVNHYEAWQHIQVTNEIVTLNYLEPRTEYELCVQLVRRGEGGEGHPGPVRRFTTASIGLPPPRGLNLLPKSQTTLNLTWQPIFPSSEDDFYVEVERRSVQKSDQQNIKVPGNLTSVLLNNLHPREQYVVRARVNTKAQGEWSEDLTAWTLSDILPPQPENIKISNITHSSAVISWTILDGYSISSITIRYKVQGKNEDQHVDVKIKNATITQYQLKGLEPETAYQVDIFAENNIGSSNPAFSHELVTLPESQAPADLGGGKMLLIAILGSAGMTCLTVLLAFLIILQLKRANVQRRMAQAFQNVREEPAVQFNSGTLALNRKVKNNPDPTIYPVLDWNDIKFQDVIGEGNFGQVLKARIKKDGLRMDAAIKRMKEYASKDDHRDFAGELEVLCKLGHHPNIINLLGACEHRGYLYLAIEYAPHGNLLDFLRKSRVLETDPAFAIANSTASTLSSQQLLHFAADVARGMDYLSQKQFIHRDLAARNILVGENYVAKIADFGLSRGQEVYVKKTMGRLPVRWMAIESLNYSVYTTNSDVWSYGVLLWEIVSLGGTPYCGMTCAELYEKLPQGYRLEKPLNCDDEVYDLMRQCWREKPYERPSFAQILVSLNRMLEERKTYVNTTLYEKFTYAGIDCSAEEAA

[6] = biological target: Insulin-like growth factor 1 receptor (Homo sapiens, UniProt P08069); assay: Inhibition of IGFR1
Insulin receptor = Insulin receptor (Homo sapiens, UniProt P06213); assay: Inhibition of INSR
[7] = biological target: T2, Receptor-type tyrosine-protein kinase FLT3 (Homo sapiens, UniProt P36888); assay: Inhibition of FLT3
T2 sequence (P36888 whole entry): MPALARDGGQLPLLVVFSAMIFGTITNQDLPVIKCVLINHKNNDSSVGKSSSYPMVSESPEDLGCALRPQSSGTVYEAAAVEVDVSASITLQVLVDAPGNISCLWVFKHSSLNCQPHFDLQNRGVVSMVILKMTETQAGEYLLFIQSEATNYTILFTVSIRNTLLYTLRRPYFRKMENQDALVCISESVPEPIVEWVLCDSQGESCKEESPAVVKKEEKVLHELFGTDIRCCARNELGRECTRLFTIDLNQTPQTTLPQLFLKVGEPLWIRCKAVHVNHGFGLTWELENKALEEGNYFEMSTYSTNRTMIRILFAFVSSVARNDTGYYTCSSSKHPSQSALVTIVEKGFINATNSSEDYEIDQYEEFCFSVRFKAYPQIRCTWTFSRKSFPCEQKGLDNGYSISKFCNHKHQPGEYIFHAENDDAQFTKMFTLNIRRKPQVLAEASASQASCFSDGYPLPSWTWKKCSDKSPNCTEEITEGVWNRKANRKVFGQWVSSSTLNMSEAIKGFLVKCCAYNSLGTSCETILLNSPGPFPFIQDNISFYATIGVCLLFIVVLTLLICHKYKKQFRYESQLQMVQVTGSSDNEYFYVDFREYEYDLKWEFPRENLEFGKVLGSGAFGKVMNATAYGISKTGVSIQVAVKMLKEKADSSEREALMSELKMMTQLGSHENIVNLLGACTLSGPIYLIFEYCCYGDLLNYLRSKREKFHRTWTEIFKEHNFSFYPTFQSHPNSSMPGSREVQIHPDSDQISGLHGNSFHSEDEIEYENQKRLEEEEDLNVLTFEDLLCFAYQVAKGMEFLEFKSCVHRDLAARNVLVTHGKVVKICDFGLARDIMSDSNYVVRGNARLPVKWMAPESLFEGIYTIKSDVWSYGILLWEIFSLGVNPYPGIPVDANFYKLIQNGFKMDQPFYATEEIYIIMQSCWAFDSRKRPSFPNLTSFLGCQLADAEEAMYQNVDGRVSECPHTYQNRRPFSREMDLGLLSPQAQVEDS

[8] = biological target: Mast/stem cell growth factor receptor Kit (Homo sapiens, UniProt P10721); assay: Inhibition of KIT
[9] = biological target: Platelet-derived growth factor receptor alpha (Homo sapiens, UniProt P16234); assay: Inhibition of PDGFRalpha
[10] = biological target: Platelet-derived growth factor receptor beta (Homo sapiens, UniProt P09619); assay: Inhibition of PDGFRbeta
Chain of Platelet-derived growth factor receptor beta (P09619 whole entry): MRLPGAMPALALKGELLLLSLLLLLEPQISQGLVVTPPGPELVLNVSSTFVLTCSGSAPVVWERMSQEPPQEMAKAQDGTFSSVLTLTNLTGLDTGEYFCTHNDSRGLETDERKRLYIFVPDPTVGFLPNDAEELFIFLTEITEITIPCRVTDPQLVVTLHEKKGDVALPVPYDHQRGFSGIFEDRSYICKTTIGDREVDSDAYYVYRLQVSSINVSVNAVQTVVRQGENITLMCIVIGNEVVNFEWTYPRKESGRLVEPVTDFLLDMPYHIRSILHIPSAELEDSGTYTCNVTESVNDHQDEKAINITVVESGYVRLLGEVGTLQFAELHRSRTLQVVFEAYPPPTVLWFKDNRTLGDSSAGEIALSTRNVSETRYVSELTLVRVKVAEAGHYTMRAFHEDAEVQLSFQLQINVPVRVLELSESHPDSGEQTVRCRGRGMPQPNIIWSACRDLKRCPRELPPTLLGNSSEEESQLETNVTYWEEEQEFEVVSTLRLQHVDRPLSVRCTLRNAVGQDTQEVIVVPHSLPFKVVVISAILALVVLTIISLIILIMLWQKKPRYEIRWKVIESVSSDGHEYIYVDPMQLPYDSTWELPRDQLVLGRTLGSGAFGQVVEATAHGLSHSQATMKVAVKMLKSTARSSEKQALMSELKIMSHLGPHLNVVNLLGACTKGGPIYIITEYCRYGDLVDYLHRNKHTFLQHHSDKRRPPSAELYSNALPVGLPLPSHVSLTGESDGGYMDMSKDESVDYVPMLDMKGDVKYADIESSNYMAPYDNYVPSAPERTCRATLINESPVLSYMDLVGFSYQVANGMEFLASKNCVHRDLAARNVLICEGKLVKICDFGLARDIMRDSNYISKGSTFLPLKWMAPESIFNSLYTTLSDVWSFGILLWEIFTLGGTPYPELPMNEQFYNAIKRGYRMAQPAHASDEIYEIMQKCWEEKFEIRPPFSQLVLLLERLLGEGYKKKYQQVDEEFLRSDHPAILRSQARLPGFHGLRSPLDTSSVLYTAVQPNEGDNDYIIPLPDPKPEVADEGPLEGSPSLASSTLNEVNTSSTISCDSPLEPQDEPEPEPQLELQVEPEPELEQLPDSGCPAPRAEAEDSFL

[11] = biological target: Vascular endothelial growth factor receptor 2 (Homo sapiens, UniProt P35968); assay: Inhibition of VEGFR2
[12] = biological target: Fibroblast growth factor receptor 1 (Homo sapiens, UniProt P11362); assay: Inhibition of FGFR1
[13] = biological target: Hepatocyte growth factor receptor (Homo sapiens, UniProt P08581); assay: Inhibition of MET
Chain of Hepatocyte growth factor receptor (P08581 whole entry): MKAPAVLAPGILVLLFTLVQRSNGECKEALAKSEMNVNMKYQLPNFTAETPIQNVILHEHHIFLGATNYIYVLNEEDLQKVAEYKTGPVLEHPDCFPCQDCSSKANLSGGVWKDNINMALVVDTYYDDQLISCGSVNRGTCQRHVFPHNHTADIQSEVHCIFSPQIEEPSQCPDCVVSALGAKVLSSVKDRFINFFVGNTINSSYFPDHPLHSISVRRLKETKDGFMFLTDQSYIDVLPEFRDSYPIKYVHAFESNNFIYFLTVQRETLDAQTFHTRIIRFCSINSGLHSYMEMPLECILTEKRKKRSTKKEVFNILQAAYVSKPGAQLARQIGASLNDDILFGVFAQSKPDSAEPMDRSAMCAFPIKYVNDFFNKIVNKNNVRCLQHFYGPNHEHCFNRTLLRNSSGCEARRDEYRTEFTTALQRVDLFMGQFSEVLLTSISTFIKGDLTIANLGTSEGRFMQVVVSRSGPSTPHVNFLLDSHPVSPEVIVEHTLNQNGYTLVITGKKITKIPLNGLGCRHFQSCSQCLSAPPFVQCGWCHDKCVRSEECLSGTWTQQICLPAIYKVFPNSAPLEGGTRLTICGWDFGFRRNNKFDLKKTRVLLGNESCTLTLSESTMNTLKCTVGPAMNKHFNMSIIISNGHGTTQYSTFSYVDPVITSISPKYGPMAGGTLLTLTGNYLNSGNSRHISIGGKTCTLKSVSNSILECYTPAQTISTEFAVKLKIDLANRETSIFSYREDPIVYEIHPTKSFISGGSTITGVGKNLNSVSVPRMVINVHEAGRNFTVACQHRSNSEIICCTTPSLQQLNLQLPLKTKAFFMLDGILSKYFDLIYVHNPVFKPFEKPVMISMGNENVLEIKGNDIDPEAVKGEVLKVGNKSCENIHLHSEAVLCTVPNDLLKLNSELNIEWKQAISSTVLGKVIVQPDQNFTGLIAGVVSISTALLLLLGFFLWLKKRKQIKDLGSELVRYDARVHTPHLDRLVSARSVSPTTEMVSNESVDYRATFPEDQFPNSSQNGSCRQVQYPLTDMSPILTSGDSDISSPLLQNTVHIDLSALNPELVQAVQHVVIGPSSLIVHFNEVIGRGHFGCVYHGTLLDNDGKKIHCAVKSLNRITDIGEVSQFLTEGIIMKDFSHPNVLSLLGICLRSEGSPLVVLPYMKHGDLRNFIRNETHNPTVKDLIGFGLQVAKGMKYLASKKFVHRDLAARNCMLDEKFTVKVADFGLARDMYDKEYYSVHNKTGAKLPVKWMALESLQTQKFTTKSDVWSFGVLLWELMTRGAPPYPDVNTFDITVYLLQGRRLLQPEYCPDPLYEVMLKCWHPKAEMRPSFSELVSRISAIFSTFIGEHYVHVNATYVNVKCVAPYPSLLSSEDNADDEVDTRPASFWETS

[14] = biological target: Tyrosine-protein kinase ABL1 (Homo sapiens, UniProt P00519); assay: Inhibition of Abl kinase
Chain of Tyrosine-protein kinase ABL1 (P00519 whole entry): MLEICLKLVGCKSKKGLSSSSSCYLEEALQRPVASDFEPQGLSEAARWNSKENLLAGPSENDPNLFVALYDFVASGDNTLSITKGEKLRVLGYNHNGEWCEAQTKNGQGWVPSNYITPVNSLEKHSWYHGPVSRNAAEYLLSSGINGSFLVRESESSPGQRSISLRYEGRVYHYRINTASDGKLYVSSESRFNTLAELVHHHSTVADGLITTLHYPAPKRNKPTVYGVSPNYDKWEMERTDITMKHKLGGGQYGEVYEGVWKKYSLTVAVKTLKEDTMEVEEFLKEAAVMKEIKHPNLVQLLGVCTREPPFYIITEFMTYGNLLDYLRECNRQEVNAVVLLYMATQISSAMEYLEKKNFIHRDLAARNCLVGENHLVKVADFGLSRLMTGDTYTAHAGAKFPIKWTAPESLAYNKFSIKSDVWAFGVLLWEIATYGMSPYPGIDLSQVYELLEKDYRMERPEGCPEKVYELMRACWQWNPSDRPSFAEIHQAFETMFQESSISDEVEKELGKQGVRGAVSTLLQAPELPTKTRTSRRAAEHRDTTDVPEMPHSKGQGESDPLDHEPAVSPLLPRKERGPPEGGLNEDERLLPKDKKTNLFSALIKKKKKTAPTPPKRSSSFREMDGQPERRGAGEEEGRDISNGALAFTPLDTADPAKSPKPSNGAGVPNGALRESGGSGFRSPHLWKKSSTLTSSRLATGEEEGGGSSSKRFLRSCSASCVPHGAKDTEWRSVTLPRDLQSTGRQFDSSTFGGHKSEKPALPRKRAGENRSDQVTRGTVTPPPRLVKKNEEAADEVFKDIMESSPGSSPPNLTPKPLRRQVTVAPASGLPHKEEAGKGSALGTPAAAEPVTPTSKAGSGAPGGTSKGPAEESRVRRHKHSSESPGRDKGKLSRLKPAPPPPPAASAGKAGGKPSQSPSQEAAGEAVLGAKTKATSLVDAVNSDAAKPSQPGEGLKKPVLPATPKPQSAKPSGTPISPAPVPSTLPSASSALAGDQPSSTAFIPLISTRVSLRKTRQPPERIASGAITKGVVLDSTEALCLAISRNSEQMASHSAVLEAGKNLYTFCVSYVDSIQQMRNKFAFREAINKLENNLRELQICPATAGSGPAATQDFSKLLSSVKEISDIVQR

[15] = biological target: Protein kinase C beta type (Homo sapiens, UniProt P05771); assay: Inhibition of PKCbeta1
MAP kinase p38 = MAP kinase p38 (Homo sapiens, UniProt O15264+Q15759+Q16539+P53778); assay: Inhibition of mitogen-activated protein kinase p38; format: protein assay
[16] = biological target: Cyclin-dependent kinase 2 (Homo sapiens, UniProt P24941); assay: Inhibition of CDK2
TGF-beta receptor type-1 = biological target: T3, TGF-beta receptor type-1 (Homo sapiens, UniProt P36897)
T3 sequence (P36897 whole entry): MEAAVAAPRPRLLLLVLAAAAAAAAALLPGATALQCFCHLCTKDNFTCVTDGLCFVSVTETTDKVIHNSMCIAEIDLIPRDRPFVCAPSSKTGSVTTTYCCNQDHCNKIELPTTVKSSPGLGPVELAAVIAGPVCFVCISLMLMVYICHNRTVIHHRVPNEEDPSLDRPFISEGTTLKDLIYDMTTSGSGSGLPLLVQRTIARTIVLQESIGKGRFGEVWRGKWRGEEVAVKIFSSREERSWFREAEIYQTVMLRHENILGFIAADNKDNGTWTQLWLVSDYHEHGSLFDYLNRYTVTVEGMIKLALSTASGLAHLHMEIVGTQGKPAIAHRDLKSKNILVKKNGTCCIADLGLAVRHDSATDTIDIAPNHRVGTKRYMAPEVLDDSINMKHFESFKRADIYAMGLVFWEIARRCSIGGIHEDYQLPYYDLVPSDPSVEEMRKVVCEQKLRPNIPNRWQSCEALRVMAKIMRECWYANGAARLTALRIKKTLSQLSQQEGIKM

[17] = biological target: Macrophage colony-stimulating factor 1 receptor (Homo sapiens, UniProt P07333)
Angiopoietin-1 receptor [18] = biological target: T1, Angiopoietin-1 receptor; assay: Inhibition of Tie2 at 10 uM

SMILES | IC50 (Angiopoietin-1 receptor [5]) [nM] | other results
COc1ccc2cc(-c3c(-c4ccncc4)nc(-c4ccc([S+](C)[O-])cc4C)n3C)ccc2c1 (stereo not given) | 12 | inhibition in vivo at 25 mg/kg (Mus musculus [1]): 35%; inhibition in vivo at 50 mg/kg (Mus musculus [2]): 80%; IC50 [3]: > 30000 nM; IC50 [4]: > 30000 nM; IC50 [6]: > 30000 nM; IC50 (Insulin receptor): > 30000 nM; IC50 [7]: > 30000 nM; IC50 [8]: > 30000 nM; IC50 [9]: > 30000 nM; IC50 [10]: > 30000 nM; IC50 [11]: 1500 nM; IC50 [12]: 9700 nM; IC50 [13]: > 30000 nM; IC50 [14]: > 30000 nM; IC50 [15]: > 30000 nM; IC50 (MAP kinase p38): 4100 nM; IC50 [16]: > 30000 nM; IC50 (TGF-beta receptor type-1): 296 nM; IC50 [17]: 550 nM
COc1ccc2cc(-c3[nH]c(-c4c(Cl)cccc4Cl)nc3-c3ccncc3)ccc2c1 | 78 | 
COc1ccc2cc(-c3[nH]c(-c4ccc(SC)cc4C)nc3-c3ccncc3)ccc2c1 | 1300 | 
COc1ccc2cc(-c3[nH]c(-c4ccc(SC)cc4Cl)nc3-c3ccncc3)ccc2c1 | 1500 | 
COc1ccc2cc(-c3c(-c4ccncc4)nc(-c4ccc(S(C)(=O)=O)cc4C)n3C)ccc2c1 | 114 | 
COc1ccc2cc(-c3[nH]c(-c4ccc(S(C)(=O)=O)cc4C)nc3-c3ccncc3)ccc2c1 | 40 | 
COc1ccc2cc(-c3[nH]c(-c4ccc(S(C)(=O)=O)cc4Cl)nc3-c3ccncc3)ccc2c1 | 59 | 
COc1ccc2cc(-c3nc(-c4ccc([S@+](C)[O-])cc4C)[nH]c3-c3ccncc3)ccc2c1 | 95 | 
COc1ccc2cc(-c3nc(-c4ccc([S+](C)[O-])cc4C)[nH]c3-c3ccncc3)ccc2c1 (stereo not given) | 36 | 
COc1ccc2cc(-c3nc(-c4ccccc4Cl)[nH]c3-c3ccncc3)ccc2c1 | 157 | 
COc1ccc2cc(-c3nc(-c4ccccc4F)[nH]c3-c3ccncc3)ccc2c1 | 1600 | 
COc1ccc2cc(-c3nc(-c4ccc([S@@+](C)[O-])cc4C)[nH]c3-c3ccncc3)ccc2c1 | 22 | 
COc1ccc2cc(-c3nc(-c4ccc(S(C)(=O)=O)cc4)[nH]c3-c3ccncc3)ccc2c1 | 250 | 
COc1ccc2cc(-c3[nH]c(-c4ccccc4C)nc3-c3ccncc3)ccc2c1 | 387 | 
CCc1ccccc1-c1nc(-c2ccc3cc(OC)ccc3c2)c(-c2ccncc2)[nH]1 | 346 | 
COc1ccc2cc(-c3[nH]c(-c4ccc([S+](C)[O-])cc4Cl)nc3-c3ccncc3)ccc2c1 (stereo not given) | 51 | 
COc1ccc2cc(-c3nc(-c4ccccc4)[nH]c3-c3ccncc3)ccc2c1 |  | inhibition (Angiopoietin-1 receptor [18]): 60%
COc1ccc2cc(-c3[nH]c(-c4ccccc4Br)nc3-c3ccncc3)ccc2c1 | 82 | 
COc1ccc2cc(-c3c(-c4ccncc4)nc(-c4ccc(SC)cc4C)n3C)ccc2c1 | 335 | 
COc1ccc2cc(-c3nc(-c4ccccc4C(C)C)[nH]c3-c3ccncc3)ccc2c1 | 836 | 
COc1ccc2cc(-c3nc(-c4ccccc4C(F)(F)F)[nH]c3-c3ccncc3)ccc2c1 | 260 | 
